Experimental data reported in ChEMBL document CHEMBL3085624, “Design, synthesis, and biological evaluation of novel investigational nonapeptide KISS1R agonists with testosterone-suppressive activity” (J Med Chem, 2013).
Activity calls are given as the source filed them. The calls are words filed in the database; no cut-off is given here. Non-standard residues stand in square brackets, D forms with d. Residues, ends and D or L forms follow the SMILES beside them. Arg(Me) = CNC(=N)NCCC[C@H](N)C(=O)O; d3Pal = N[C@H](Cc1cccnc1)C(=O)O; d4Pal = N[C@H](Cc1ccncc1)C(=O)O; Cha = N[C@@H](CC1CCCCC1)C(=O)O; azaGly = NNC(=O)O

Columns and labels:
[1] = tested on: Rattus norvegicus; assay: Suppression of testosterone in plasma of rat at 1 nmol/h, sc measured after 6 days by radioimmunoassay; type: functional, organism-based
Method in brief: (§1)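 Male rats given peptide continuously at 1 nmol/h. Plasma testosterone measured after 6 and 13 days; detection limit 0.04 ng/mL.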

[2] = tested on: Rattus norvegicus; assay: Suppression of testosterone in plasma of rat at 1 nmol/h, sc measured after 13 days by radioimmunoassay; type: functional, organism-based; method in brief: as §1
[3] = Bioavailability in Sprague-Dawley rat at 1 mg/kg, sc; type: ADME, organism-based; details: in vivo
[4] = Plasma concentration in Copenhagen rat at 2 nmol/h, sc measured after 6 days by radioimmunoassay; type: ADME, organism-based
[5] = tested on: Rattus norvegicus; assay: Suppression of testosterone in plasma of Copenhagen rat at 2 nmol/h, sc measured after 6 days by radioimmunoassay; type: functional, organism-based
Method in brief: (§2)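 9-week-old male CD(SD)IGS or Copenhagen rats (5/group) given peptide in distilled water by subcutaneous dorsal ALZET osmotic pump (2 mM, 0.001 mL/h) for 6 days; water-pump controls. Plasma (aprotinin/EDTA) testosterone measured by RIA on 0.05 mL. Values below detection limit (0.04 ng/mL) set to 0.04; results expressed as percent of control.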

[6] = tested on: Rattus norvegicus; assay: Suppression of testosterone in plasma of Sprague-Dawley rat at 2 nmol/h, sc measured after 6 days by radioimmunoassay; type: functional; method in brief: as §2
[7] = tested on: Rattus norvegicus; assay: Induction of ovulation in immature Wistar rats assessed as increase in number of oocytes at 30 to 100 nmol/kg administered dorsally by stereomicroscopy; type: functional, organism-based
Method in brief: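 23-day-old female Wistar rats primed subcutaneously with eCG 10 IU/animal. Two days later, saline-dissolved agents injected dorsally at 30 or 100 nmol/kg (5 rats/group; saline control 6; hCG 10 IU positive control). Animals killed 24–25 h later. Oöcytes retrieved from oviducal ampulla under stereomicroscopy, or by flushing oviduct and uterus with saline, and counted.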

[8] = Metabolic stability in mouse serum assessed as compound remaining at 0.1 mM after 1 hr by HPLC analysis; type: ADME; details: read-out: Stability
Method in brief: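 Pooled mouse serum (45 µL) spiked with 5 µL of 1 mM aqueous peptide, giving 0.1 mM initial, and incubated at 37 °C. Aliquots taken at time 0 and after 1 h, quenched by boiling 3 min. Peptide quantified by HPLC peak area. Percent remaining relative to time 0; three independent experiments.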

[9] = target: KiSS-1 receptor (Rattus norvegicus, UniProt Q924U1); assay: Binding affinity to rat KISS1R
Chain of KiSS-1 receptor (Rattus norvegicus, UniProt Q924U1) (Q924U1 whole entry): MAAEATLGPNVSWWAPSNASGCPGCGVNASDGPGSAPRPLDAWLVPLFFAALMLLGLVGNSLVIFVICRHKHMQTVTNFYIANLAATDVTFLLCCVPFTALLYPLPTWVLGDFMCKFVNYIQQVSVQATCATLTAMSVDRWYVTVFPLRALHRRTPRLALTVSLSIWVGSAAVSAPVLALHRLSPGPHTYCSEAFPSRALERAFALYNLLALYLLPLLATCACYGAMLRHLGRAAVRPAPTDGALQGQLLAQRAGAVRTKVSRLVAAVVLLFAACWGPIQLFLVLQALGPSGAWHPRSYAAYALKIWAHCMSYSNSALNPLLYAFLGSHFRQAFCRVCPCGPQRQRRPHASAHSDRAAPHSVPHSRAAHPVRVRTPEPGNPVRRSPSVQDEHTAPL

[10] = target: T1, KiSS-1 receptor (Homo sapiens, UniProt Q969F8); assay: Binding affinity to human KISS1R expressed in CHO cell membranes
T1 sequence (Q969F8 whole entry): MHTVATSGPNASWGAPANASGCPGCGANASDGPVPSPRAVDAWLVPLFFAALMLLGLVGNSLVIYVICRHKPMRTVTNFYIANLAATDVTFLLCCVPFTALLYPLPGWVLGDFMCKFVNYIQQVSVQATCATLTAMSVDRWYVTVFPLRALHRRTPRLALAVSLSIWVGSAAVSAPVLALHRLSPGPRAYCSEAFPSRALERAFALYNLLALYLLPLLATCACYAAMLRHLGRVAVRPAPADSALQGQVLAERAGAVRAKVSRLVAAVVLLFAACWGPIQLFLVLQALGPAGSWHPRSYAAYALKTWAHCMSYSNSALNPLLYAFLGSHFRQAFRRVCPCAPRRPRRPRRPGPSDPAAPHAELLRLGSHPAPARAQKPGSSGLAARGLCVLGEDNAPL

[11] = target: T1, KiSS-1 receptor; assay: Agonist activity at recombinant human KISS1R expressed in CHO cells assessed as intracellular calcium mobilization incubated for 30 mins at 37 degC and 30 mins at room temperature by Fluo-4 NW staining-based FLIPR assay relative to Metastin (45 to 54); type: functional, cell-based
Method in brief: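 CHO cells stably expressing human KISS1R seeded at 15,000 cells/well, cultured 24 h, then loaded with Fluo-4 Direct in HBSS with 4 mM probenecid and 0.1% BSA (30 min 37 °C, 30 min room temperature). Compounds from 10 µM DMSO stocks diluted in sample buffer and added. Fluorescence read for 2 min at 2 s intervals. Peak counts give agonist activity. EC50 expressed as ratio to metastin(45-54).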

Row | Structure (SMILES) | Ki [9] [nM] | Ki [10] [nM] | fold change (FC) [11] | other results
1 | CNC(=N)NCCC[C@H](NC(=O)[C@H](CC(C)C)NC(=O)NNC(=O)[C@H](Cc1ccccc1)NC(=O)[C@H](CO)NC(=O)[C@H](CC(N)=O)NC(=O)[C@@H](Cc1ccncc1)NC(=O)[C@H](N)Cc1ccc(O)cc1)C(=O)N[C@@H](Cc1ccccc1)C(N)=O [KISS1-305] (H-[dY][d4Pal]NSF[azaGly]L[Arg(Me)]F-NH2) | 0.1 | 0.089 | 4.8 | Activity [1]: Active; Activity [2]: Active; bioavailability [3]: 40.4%; concentration at 144 h [4]: 0.95 nM; Activity [5]: Active; Activity [6]: 0.04 ng/mL; Activity [7]: Active; remaining at 1 h, 100 µM [8]: 54.9%
2 | CNC(=N)NCCC[C@H](NC(=O)[C@H](CC(C)C)NC(=O)NNC(=O)[C@H](Cc1ccccc1)NC(=O)[C@H](CO)NC(=O)[C@H](CC(N)=O)NC(=O)[C@@H](Cc1c[nH]c2ccccc12)NC(=O)[C@H](N)Cc1ccc(O)cc1)C(=O)N[C@@H](Cc1ccccc1)C(N)=O (H-[dY][dW]NSF[azaGly]L[Arg(Me)]F-NH2) | 0.11 | 0.065 | 4.5 | 
3 | CNC(=N)NCCC[C@H](NC(=O)[C@H](CC(C)C)NC(=O)NNC(=O)[C@H](Cc1ccccc1)NC(=O)[C@H](CO)NC(=O)[C@H](CC(N)=O)NC(=O)[C@H](Cc1c[nH]c2ccccc12)NC(=O)[C@H](CC(N)=O)NC(=O)[C@@H](C)N)C(=O)N[C@@H](Cc1ccccc1)C(N)=O (H-[dA]NWNSF[azaGly]L[Arg(Me)]F-NH2) | 0.52 | 0.51 | 4.9 | 
4 | CNC(N)=NCCC[C@H](NC(=O)[C@H](CC(C)C)NC(=O)NNC(=O)[C@H](Cc1ccccc1)NC(=O)[C@H](CO)NC(=O)[C@H](CC(N)=O)NC(=O)[C@H](Cc1ccccc1)NC(=O)[C@@H](CC(N)=O)NC(=O)[C@H](N)Cc1ccc(O)cc1)C(=O)N[C@@H](Cc1ccccc1)C(N)=O (H-[dY][dN]FNSF[azaGly]L[Arg(Me)]F-NH2) | 0.12 | 0.12 |  | remaining at 1 h, 100 µM [8]: 24.7%
5 | CC[C@H](C)[C@H](NC(=O)[C@H](N)Cc1ccc(O)cc1)C(=O)N[C@@H](CC(N)=O)C(=O)N[C@@H](CO)C(=O)N[C@@H](Cc1ccccc1)C(=O)NNC(=O)N[C@@H](CC(C)C)C(=O)N[C@@H](CCCNC(=N)NC)C(=O)N[C@@H](Cc1ccccc1)C(N)=O (H-[dY]INSF[azaGly]L[Arg(Me)]F-NH2) | 0.13 | 0.12 | 14 | 
6 | CNC(=N)NCCC[C@H](NC(=O)[C@H](CC(C)C)NC(=O)NNC(=O)[C@H](Cc1ccccc1)NC(=O)[C@H](CO)NC(=O)[C@H](CC(N)=O)NC(=O)[C@H](Cc1c[nH]c2ccccc12)NC(=O)[C@@H](Cc1cnc[nH]1)NC(=O)[C@H](N)Cc1ccc(O)cc1)C(=O)N[C@@H](Cc1ccccc1)C(N)=O | 0.043 | 0.033 | 6.2 | 
7 | CNC(N)=NCCC[C@H](NC(=O)[C@H](CC(C)C)NC(=O)NNC(=O)[C@H](Cc1ccccc1)NC(=O)[C@H](CO)NC(=O)[C@H](CC(N)=O)NC(=O)[C@@H](NC(=O)[C@@H](CC(N)=O)NC(=O)[C@H](N)Cc1ccc(O)cc1)[C@@H](C)O)C(=O)N[C@@H](Cc1ccccc1)C(N)=O | 0.25 | 0.29 |  | remaining at 1 h, 100 µM [8]: 65.8%
8 | CNC(=N)NCCC[C@H](NC(=O)[C@H](CC(C)C)NC(=O)NNC(=O)[C@H](Cc1ccccc1)NC(=O)[C@H](CO)NC(=O)[C@H](CC(N)=O)NC(=O)[C@H](Cc1c[nH]c2ccccc12)NC(=O)[C@H](N)Cc1ccc(O)cc1)C(=O)N[C@@H](Cc1ccccc1)C(N)=O (H-[dY]WNSF[azaGly]L[Arg(Me)]F-NH2) | 0.059 | 0.044 | 2.4 | remaining at 1 h, 100 µM [8]: 43.4%
9 | CNC(=N)NCCC[C@H](NC(=O)[C@H](CC(C)C)NC(=O)CNC(=O)[C@H](Cc1ccccc1)NC(=O)[C@H](CO)NC(=O)[C@H](CC(N)=O)NC(=O)[C@H](Cc1c[nH]c2ccccc12)NC(=O)[C@H](CC(N)=O)NC(=O)[C@H](N)Cc1ccc(O)cc1)C(=O)N[C@@H](Cc1ccccc1)C(N)=O |  |  | 0.93 | Activity [6]: Active
10 | CNC(N)=NCCC[C@H](NC(=O)[C@H](CC(C)C)NC(=O)NNC(=O)[C@H](Cc1ccccc1)NC(=O)[C@H](CO)NC(=O)[C@H](CC(N)=O)NC(=O)[C@H](CO)NC(=O)[C@H](N)Cc1ccc(O)cc1)C(=O)N[C@@H](Cc1ccccc1)C(N)=O (H-[dY]SNSF[azaGly]L[Arg(Me)]F-NH2) | 0.3 | 0.21 |  | 
11 | CNC(=N)NCCC[C@H](NC(=O)[C@H](CC(C)C)NC(=O)NNC(=O)[C@H](Cc1ccccc1)NC(=O)[C@H](CO)NC(=O)[C@H](CC(N)=O)NC(=O)[C@H](CC1CCCCC1)NC(=O)[C@@H](CC(N)=O)NC(=O)[C@H](N)Cc1cccnc1)C(=O)N[C@@H](Cc1ccccc1)C(N)=O (H-[d3Pal][dN][Cha]NSF[azaGly]L[Arg(Me)]F-NH2) | 0.18 | 0.2 | 10 | 
12 | CNC(=N)NCCC[C@H](NC(=O)[C@H](CC(C)C)NC(=O)NNC(=O)[C@H](Cc1ccccc1)NC(=O)[C@H](CO)NC(=O)[C@H](CC(N)=O)NC(=O)[C@@H](NC(=O)[C@H](N)Cc1ccc(O)cc1)[C@@H](C)O)C(=O)N[C@@H](Cc1ccccc1)C(N)=O (H-[dY]TNSF[azaGly]L[Arg(Me)]F-NH2) | 0.24 | 0.2 | 8.9 | 
13 | CNC(=N)NCCC[C@H](NC(=O)[C@H](CC(C)C)NC(=O)NNC(=O)[C@H](Cc1ccccc1)NC(=O)[C@H](CO)NC(=O)[C@H](CC(N)=O)NC(=O)[C@H](CC1CCCCC1)NC(=O)[C@@H](CC(N)=O)NC(=O)[C@H](N)Cc1ccc(O)cc1)C(=O)N[C@@H](Cc1ccccc1)C(N)=O (H-[dY][dN][Cha]NSF[azaGly]L[Arg(Me)]F-NH2) | 0.076 | 0.055 | 17 | 
14 | CCNC(=O)[C@@H]1CCCN1C(=O)[C@H](CCCNC(=N)N)NC(=O)[C@H](CC(C)C)NC(=O)[C@@H](CC(C)C)NC(=O)[C@H](Cc1ccc(O)cc1)NC(=O)[C@H](CO)NC(=O)[C@H](Cc1c[nH]c2ccccc12)NC(=O)[C@H](Cc1c[nH]cn1)NC(=O)[C@@H]1CCC(=O)N1 |  |  |  | Activity [2]: Active
15 | CNC(=N)NCCC[C@H](NC(=O)[C@H](CC(C)C)NC(=O)NNC(=O)[C@H](Cc1ccccc1)NC(=O)[C@H](CO)NC(=O)[C@H](CC(N)=O)NC(=O)[C@H](Cc1c[nH]c2ccccc12)NC(=O)[C@H](CC(N)=O)NC(=O)[C@H](N)Cc1cccnc1)C(=O)N[C@@H](Cc1ccccc1)C(N)=O (H-[d3Pal]NWNSF[azaGly]L[Arg(Me)]F-NH2) | 0.14 | 0.12 | 2.3 | 
16 | CNC(N)=NCCC[C@H](NC(=O)[C@H](CC(C)C)NC(=O)NNC(=O)[C@H](Cc1ccccc1)NC(=O)[C@H](CO)NC(=O)[C@H](CC(N)=O)NC(=O)[C@H](Cc1ccncc1)NC(=O)[C@@H](CC(N)=O)NC(=O)[C@@H](N)Cc1ccc(O)cc1)C(=O)N[C@@H](Cc1ccccc1)C(N)=O | 0.16 | 0.21 |  | 
